The values below come from ChEMBL document CHEMBL1148606 (J Med Chem, 2006).

Holding throughout (type): cell-based
The target in test [1] is T1, Adenosine receptor A2a (Homo sapiens, UniProt P29274). Description: Displacement of [3H]CGS-21680 from human adenosine A2A receptor transfected in HEK293 cells. An outline of the steps:
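Membranes (20 µg/tube) from HEK-293 cells stably expressing human A2A receptor, incubated with 15 nM [3H]CGS21680 at 25 °C for 60 min in 50 mM Tris·HCl pH 7.4 with 10 mM MgCl2. Nonspecific binding defined with 10 µM NECA. Terminated by filtration through GF/B filters.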

A further test has as its target T2, Adenosine receptor A3 (Homo sapiens, UniProt P0DMS8).
T2 sequence (P0DMS8 whole entry): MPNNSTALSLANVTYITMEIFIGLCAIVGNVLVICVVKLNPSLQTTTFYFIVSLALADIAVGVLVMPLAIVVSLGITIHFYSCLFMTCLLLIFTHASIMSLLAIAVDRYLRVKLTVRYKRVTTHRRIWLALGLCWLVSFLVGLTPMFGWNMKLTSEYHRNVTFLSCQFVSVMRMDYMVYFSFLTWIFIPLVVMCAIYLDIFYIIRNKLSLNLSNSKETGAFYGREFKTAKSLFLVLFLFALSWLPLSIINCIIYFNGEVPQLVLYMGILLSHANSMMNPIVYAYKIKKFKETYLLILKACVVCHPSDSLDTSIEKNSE
Description: Displacement of [125I]AB-MECA from human adenosine A3 receptor transfected in CHO cells.

A further test has as its target T3, Adenosine receptor A1 (Homo sapiens, UniProt P30542).
T3 sequence (P30542 whole entry): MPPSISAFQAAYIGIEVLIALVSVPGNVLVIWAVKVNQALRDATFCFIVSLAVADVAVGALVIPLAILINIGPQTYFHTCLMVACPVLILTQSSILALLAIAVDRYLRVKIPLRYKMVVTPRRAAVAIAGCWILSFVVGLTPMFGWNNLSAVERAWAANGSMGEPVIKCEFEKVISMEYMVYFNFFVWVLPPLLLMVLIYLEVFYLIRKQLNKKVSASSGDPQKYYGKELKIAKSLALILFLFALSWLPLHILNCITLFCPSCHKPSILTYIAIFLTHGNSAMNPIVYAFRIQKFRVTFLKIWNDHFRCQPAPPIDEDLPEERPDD
Nature of the test: Displacement of [3H]R-PIA from human adenosine A1 receptor transfected in CHO cells. An outline of the steps: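 Membranes (40 µg/tube) from CHO cells stably expressing human A1 receptor were incubated with 2 nM [3H]R-PIA at 25 °C for 60 min in 50 mM Tris·HCl pH 7.4 containing 10 mM MgCl2. Nonspecific binding defined with 10 µM CPA. Terminated by filtration through GF/B filters.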

Test [2] has as its target T4, Adenosine receptor A1 (Homo sapiens) (UniProt P30542).
T4 sequence (whole entry): T3 sequence (P30542 whole entry)
Description: Inhibition of [3H]R-PIA binding to human adenosine A1 receptor transfected in CHO cells at 10 uM.

Test [3] has as its target T1, Adenosine receptor A2a. Description: Inhibition of [3H]CGS-21680 binding to human adenosine A2A receptor transfected in HEK293 cells at 10 uM.

T1 sequence (P29274 whole entry): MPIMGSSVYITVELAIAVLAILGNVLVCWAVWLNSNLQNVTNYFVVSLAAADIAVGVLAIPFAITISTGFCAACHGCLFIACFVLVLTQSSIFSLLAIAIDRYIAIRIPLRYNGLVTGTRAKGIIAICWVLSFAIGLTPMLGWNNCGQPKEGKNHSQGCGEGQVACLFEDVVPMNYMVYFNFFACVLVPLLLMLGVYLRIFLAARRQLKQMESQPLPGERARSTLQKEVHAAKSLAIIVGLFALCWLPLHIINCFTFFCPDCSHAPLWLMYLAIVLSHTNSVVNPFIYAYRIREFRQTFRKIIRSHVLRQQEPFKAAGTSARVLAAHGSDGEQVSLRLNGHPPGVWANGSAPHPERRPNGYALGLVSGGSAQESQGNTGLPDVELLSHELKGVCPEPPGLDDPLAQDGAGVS

As to `CNc1nc(Cl)nc2c1ncn2[C@@H]1S[C@H](C(=O)NC2CC2)[C@@H](O)[C@H]1O`, the Ki worked out at 2770 nM on Adenosine receptor A2a [1], 2.82 nM at Adenosine receptor A3 and 47.8 nM at Adenosine receptor A1.

Regarding `CNC(=O)[C@H]1S[C@@H](n2cnc3c(NC4CC4)nc(Cl)nc32)[C@H](O)[C@@H]1O`, the Ki came to 4890 nM on Adenosine receptor A2a [1], 2.24 nM on Adenosine receptor A3 and 37.3 nM on Adenosine receptor A1.

Consider `CNc1nc(Cl)nc2c1ncn2[C@@H]1S[C@H](C(=O)N(C)C)[C@@H](O)[C@H]1O`, for which the inhibition was found to be 10% in test [2] and 12% at Adenosine receptor A2a [3]. Further, on Adenosine receptor A3, the Ki was determined as 1500 nM.

For `O=C([C@H]1S[C@@H](n2cnc3c(NCc4cccc(I)c4)nc(Cl)nc32)[C@H](O)[C@@H]1O)N1CCN(c2ccc(F)cc2)CC1`, the values for the inhibition (in test [2]; on Adenosine receptor A2a [3]) were 24% and 12%, respectively. Further, the Ki on Adenosine receptor A3 was determined as 1440 nM.

As for `CCNC(=O)[C@H]1S[C@@H](n2cnc3c(NCc4cccc(I)c4)nc(Cl)nc32)[C@H](O)[C@@H]1O`, the Ki was 292 nM at Adenosine receptor A2a [1], 0.89 nM on Adenosine receptor A3 and 144 nM on Adenosine receptor A1.

As to `CNc1nc(Cl)nc2c1ncn2[C@@H]1S[C@H](C(=O)NCCc2cccc(F)c2)[C@@H](O)[C@H]1O`, the inhibition in test [2] is 15%; at Adenosine receptor A2a [3] it was 30%. On Adenosine receptor A3, this molecule registered a Ki of 85.6 nM.

Consider `O=C(NCc1cccc(C(F)(F)F)c1)[C@H]1S[C@@H](n2cnc3c(NCc4cccc(I)c4)nc(Cl)nc32)[C@H](O)[C@@H]1O`, for which the inhibition in test [2] is 0%; on Adenosine receptor A2a [3], 11%. Further, on Adenosine receptor A3, affinity was put at a Ki of 354 nM.

For the molecule `O=C([C@H]1S[C@@H](n2cnc3c(NC4CC4)nc(Cl)nc32)[C@H](O)[C@@H]1O)N1CCC(Cc2ccccc2)CC1`, the inhibition in test [2] was determined as 32%; at Adenosine receptor A2a [3] it was 33%. The same molecule had a Ki at Adenosine receptor A3 of 4020 nM.

Consider `Cc1ccccc1CNc1nc(Cl)nc2c1ncn2[C@@H]1S[C@H](C(=O)N(C)C)[C@@H](O)[C@H]1O`, for which the inhibition in test [2] was found to be 0%; at Adenosine receptor A2a [3], 22.5%. Further, the Ki at Adenosine receptor A3 is 632 nM.

As for `CNc1nc(Cl)nc2c1ncn2[C@@H]1S[C@H](C(=O)N2CCC(Cc3ccccc3)CC2)[C@@H](O)[C@H]1O`, the inhibition was determined as 10% in test [2] and 6% at Adenosine receptor A2a [3]. Affinity on Adenosine receptor A3 was put at a Ki of 3500 nM.

As for `CNc1nc(Cl)nc2c1ncn2[C@@H]1S[C@H](C(=O)N2CCOCC2)[C@@H](O)[C@H]1O`, the inhibition in test [2] was 4%; on Adenosine receptor A2a [3] it was 24%. In addition, the Ki at Adenosine receptor A3 came to 3870 nM.

As for `CCNC(=O)[C@H]1S[C@@H](n2cnc3c(NC4CC4)nc(Cl)nc32)[C@H](O)[C@@H]1O`, the Ki on Adenosine receptor A2a [1] was 604 nM; at Adenosine receptor A3 it was 0.67 nM; on Adenosine receptor A1 it was 3.2 nM.

For `CNc1nc(Cl)nc2c1ncn2[C@@H]1S[C@H](C(=O)NCC2CC2)[C@@H](O)[C@H]1O`, the inhibition constant (Ki) at Adenosine receptor A3 amounted to 1.1 nM; on Adenosine receptor A1, 638 nM. In addition, at Adenosine receptor A2a [3], the inhibition turned out to be 44%.

As to `O=C([C@H]1S[C@@H](n2cnc3c(NC4CC4)nc(Cl)nc32)[C@H](O)[C@@H]1O)N1CCOCC1`, the results for the inhibition (in test [2]; on Adenosine receptor A2a [3]) were 25% and 11%, respectively. Moreover, the affinity at Adenosine receptor A3, expressed as Ki, was 4440 nM.

`CNc1nc(Cl)nc2c1ncn2[C@@H]1S[C@H](C(=O)NCc2cccc(F)c2)[C@@H](O)[C@H]1O`: the results for the inhibition (in test [2]; on Adenosine receptor A2a [3]) were 67% and 41%, respectively. The Ki at Adenosine receptor A3 is 17.4 nM.

`O=C(NCCc1ccccc1)[C@H]1S[C@@H](n2cnc3c(NCc4cccc(I)c4)nc(Cl)nc32)[C@H](O)[C@@H]1O`: the values for the inhibition (in test [2]; on Adenosine receptor A2a [3]) were 20% and 11%, respectively. The Ki on Adenosine receptor A3 turned out to be 433 nM.

As to `O=C(NC1CC1)[C@H]1S[C@@H](n2cnc3c(NC4CC4)nc(Cl)nc32)[C@H](O)[C@@H]1O`, the Ki on Adenosine receptor A2a [1] came out at 325 nM; at Adenosine receptor A3, 5.56 nM; on Adenosine receptor A1, 4.6 nM.

As to `Cc1ccccc1CNc1nc(Cl)nc2c1ncn2[C@@H]1S[C@H](C(=O)N2CCC(Cc3ccccc3)CC2)[C@@H](O)[C@H]1O`, the results for the inhibition (in test [2]; at Adenosine receptor A2a [3]) were 26% and 15%, respectively. This molecule had a Ki on Adenosine receptor A3 of 49200 nM.

At Adenosine receptor A2a [3], `CNC(=O)[C@H]1S[C@@H](n2cnc3c(NC)nc(Cl)nc32)[C@H](O)[C@@H]1O` had an inhibition of 20%.

In the case of `O=C(NC1CCC1)[C@H]1S[C@@H](n2cnc3c(NCc4cccc(I)c4)nc(Cl)nc32)[C@H](O)[C@@H]1O`, the values for the Ki on Adenosine receptor A2a [1], on Adenosine receptor A3 and at Adenosine receptor A1 were 549 nM, 18.2 nM and 126 nM, respectively.

Turning to `O=C(NCCC(c1ccccc1)c1ccccc1)[C@H]1S[C@@H](n2cnc3c(NCc4cccc(I)c4)nc(Cl)nc32)[C@H](O)[C@@H]1O`, the values for the inhibition (in test [2]; at Adenosine receptor A2a [3]) were 5% and 3%, respectively. Moreover, the affinity at Adenosine receptor A3, expressed as Ki, was 343 nM.

Regarding `CC(C)CCNC(=O)[C@H]1S[C@@H](n2cnc3c(NCc4cccc(I)c4)nc(Cl)nc32)[C@H](O)[C@@H]1O`, the inhibition (in test [2]; on Adenosine receptor A2a [3]) was 31% each time. Moreover, the affinity at Adenosine receptor A3, expressed as Ki, was 41.9 nM.

Consider `CNC(=O)[C@H]1S[C@@H](n2cnc3c(NC4CCCC4)nc(Cl)nc32)[C@H](O)[C@@H]1O`, for which the Ki was determined as 921 nM on Adenosine receptor A2a [1], 4.27 nM on Adenosine receptor A3 and 13.9 nM at Adenosine receptor A1.

`O=C(NC1CC1)[C@H]1S[C@@H](n2cnc3c(NCc4cccc(I)c4)nc(Cl)nc32)[C@H](O)[C@@H]1O`: the Ki at Adenosine receptor A2a [1] was 326 nM; at Adenosine receptor A3, 2.96 nM; on Adenosine receptor A1, 92 nM.

On to `CCNC(=O)[C@H]1S[C@@H](n2cnc3c(NCc4ccccc4C)nc(Cl)nc32)[C@H](O)[C@@H]1O`, for which the Ki is 429 nM at Adenosine receptor A2a [1], 2.5 nM at Adenosine receptor A3 and 75.8 nM at Adenosine receptor A1.

With `CCNC(=O)[C@H]1S[C@@H](n2cnc3c(NC4CCCC4)nc(Cl)nc32)[C@H](O)[C@@H]1O`, the Ki at Adenosine receptor A2a [1] worked out at 149 nM; at Adenosine receptor A1 it was 2 nM.

Turning to `CNC(=O)[C@H]1S[C@@H](n2cnc3c(NCc4ccccc4C)nc(Cl)nc32)[C@H](O)[C@@H]1O`, the inhibition constant (Ki) at Adenosine receptor A2a [1] came to 1320 nM; on Adenosine receptor A3, 2.18 nM; on Adenosine receptor A1, 507 nM.

In the case of `CNc1nc(Cl)nc2c1ncn2[C@@H]1S[C@H](C(=O)N2CCN(c3ccc(F)cc3)CC2)[C@@H](O)[C@H]1O`, the figures for the inhibition (in test [2]; at Adenosine receptor A2a [3]) were 28% and 34%, respectively. This molecule yielded a Ki on Adenosine receptor A3 of 2700 nM.

In the case of `O=C([C@H]1S[C@@H](n2cnc3c(NCc4cccc(I)c4)nc(Cl)nc32)[C@H](O)[C@@H]1O)N1CCOCC1`, the inhibition in test [2] was 18%; on Adenosine receptor A2a [3], 4%. Moreover, the affinity on Adenosine receptor A3 corresponds to a Ki of 510 nM.

For `O=C(NCC1CC1)[C@H]1S[C@@H](n2cnc3c(NCc4cccc(I)c4)nc(Cl)nc32)[C@H](O)[C@@H]1O`, the Ki at Adenosine receptor A2a [1] worked out at 2220 nM; on Adenosine receptor A3, 3.64 nM; at Adenosine receptor A1, 1720 nM.

For the molecule `O=C(NCc1cccc(Cl)c1)[C@H]1S[C@@H](n2cnc3c(NCc4cccc(I)c4)nc(Cl)nc32)[C@H](O)[C@@H]1O`, the Ki at Adenosine receptor A3 stood at 308 nM; at Adenosine receptor A1, 1710 nM. Moreover, the inhibition at Adenosine receptor A2a [3] was found to be 28%.

With `CNc1nc(Cl)nc2c1ncn2[C@@H]1S[C@H](C(=O)NCCC(c2ccccc2)c2ccccc2)[C@@H](O)[C@H]1O`, the inhibition turned out to be 20% in test [2] and 15% at Adenosine receptor A2a [3]. Besides, at Adenosine receptor A3, affinity was put at a Ki of 415 nM.

In the case of `Cc1ccccc1CNc1nc(Cl)nc2c1ncn2[C@@H]1S[C@H](C(=O)NCC2CC2)[C@@H](O)[C@H]1O`, the Ki was 3890 nM on Adenosine receptor A2a [1], 29.7 nM on Adenosine receptor A3 and 1980 nM at Adenosine receptor A1.

On to `Cc1ccccc1CNc1nc(Cl)nc2c1ncn2[C@@H]1S[C@H](C(=O)NC2CC2)[C@@H](O)[C@H]1O`, for which the Ki on Adenosine receptor A2a [1] was determined as 202 nM; on Adenosine receptor A3, 27.8 nM; at Adenosine receptor A1 it was 76.7 nM.

As to `Cc1ccccc1CNc1nc(Cl)nc2c1ncn2[C@@H]1S[C@H](C(=O)N2CCOCC2)[C@@H](O)[C@H]1O`, the inhibition was 4% in test [2] and 17% on Adenosine receptor A2a [3]. Besides, the Ki at Adenosine receptor A3 is 7670 nM.

Regarding `O=C([C@H]1S[C@@H](n2cnc3c(NCc4cccc(I)c4)nc(Cl)nc32)[C@H](O)[C@@H]1O)N1CCC(Cc2ccccc2)CC1`, the figures for the inhibition (in test [2]; on Adenosine receptor A2a [3]) were 38% and 17%, respectively. The Ki at Adenosine receptor A3 turned out to be 878 nM.

For the molecule `CNc1nc(Cl)nc2c1ncn2[C@@H]1S[C@H](C(=O)NCCC(C)C)[C@@H](O)[C@H]1O`, the Ki at Adenosine receptor A3 worked out at 1.63 nM; on Adenosine receptor A1 it was 4070 nM. For the same molecule, the inhibition on Adenosine receptor A2a [3] was 14%.
